Reference: ChEMBL document CHEMBL1128174, “Enhanced D1 affinity in a series of piperazine ring substituted 1-piperazino-3-arylindans with potential atypical antipsychotic activity” (J Med Chem, 1995)
Several values for one entry are separate records, joined by “and”; a condition that tells them apart may be missing. Equal entries are not always repeated.

What was measured:
D(2) dopamine receptor = D(2) dopamine receptor (Rattus norvegicus, UniProt P61169); assay: Binding affinity against dopamine receptor D2
D(1A) dopamine receptor = D(1A) dopamine receptor (Rattus norvegicus, UniProt P18901); assay: Binding affinity for dopamine receptor D1, activity is expressed as IC50 values.
Mus musculus = organism: Mus musculus; assay: Antagonism of methyl phenidate-induced gnawing behavior in mice; format: functional
Summary of the method: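 Test compound given ip (or sc) 2 h before methyl phenidate (60 mg/kg); mice housed in pairs on corrugated cardboard in gnawing cages, 5–9 pairs per dose.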

Rattus norvegicus [1] = organism: Rattus norvegicus; assay: Cataleptogenic effect in rats; format: functional
Summary of the method: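 Rats scored on a vertical wire grid hourly 1–6 h after dosing; catalepsy counted when immobility lasted at least 15 s.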

[2] = biological target: 5-hydroxytryptamine receptor 2A (Rattus norvegicus, UniProt P14842); assay: Binding affinity for 5-hydroxytryptamine 2A receptor, activity is expressed as IC50 values.
Rattus norvegicus [3] = organism: Rattus norvegicus; assay: In vitro inhibition of [3H]5-HT uptake in rat brain (minus pons, medulla oblongata and cerebellum) homogenates.; format: functional
Rattus norvegicus [4] = organism: Rattus norvegicus; assay: In vitro inhibition of [3H]NE uptake in rat occipital lobe (plus temporal cortex) homogenates.; format: functional
Rattus norvegicus [5] = organism: Rattus norvegicus; assay: In vitro inhibition of [3H]dopamine uptake in rat corpus striatum homogenates.; format: functional
[6] = Rattus norvegicus, read-out: ED50
[7] = Rattus norvegicus, Corpus striatum

Sequence of D(2) dopamine receptor (P61169 whole entry): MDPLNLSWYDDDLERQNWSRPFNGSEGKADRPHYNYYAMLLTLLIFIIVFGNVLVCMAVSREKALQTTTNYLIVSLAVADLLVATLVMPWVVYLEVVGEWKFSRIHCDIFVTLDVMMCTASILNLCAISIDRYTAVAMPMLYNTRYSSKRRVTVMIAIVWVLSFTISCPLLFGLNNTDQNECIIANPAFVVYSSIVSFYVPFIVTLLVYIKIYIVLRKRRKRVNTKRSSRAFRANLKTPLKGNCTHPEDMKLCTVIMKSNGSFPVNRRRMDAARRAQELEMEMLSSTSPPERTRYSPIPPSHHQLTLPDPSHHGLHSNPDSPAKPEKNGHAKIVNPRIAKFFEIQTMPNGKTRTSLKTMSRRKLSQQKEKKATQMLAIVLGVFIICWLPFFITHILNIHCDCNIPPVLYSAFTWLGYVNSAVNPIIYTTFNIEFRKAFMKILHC
Sequence of D(1A) dopamine receptor (P18901 whole entry): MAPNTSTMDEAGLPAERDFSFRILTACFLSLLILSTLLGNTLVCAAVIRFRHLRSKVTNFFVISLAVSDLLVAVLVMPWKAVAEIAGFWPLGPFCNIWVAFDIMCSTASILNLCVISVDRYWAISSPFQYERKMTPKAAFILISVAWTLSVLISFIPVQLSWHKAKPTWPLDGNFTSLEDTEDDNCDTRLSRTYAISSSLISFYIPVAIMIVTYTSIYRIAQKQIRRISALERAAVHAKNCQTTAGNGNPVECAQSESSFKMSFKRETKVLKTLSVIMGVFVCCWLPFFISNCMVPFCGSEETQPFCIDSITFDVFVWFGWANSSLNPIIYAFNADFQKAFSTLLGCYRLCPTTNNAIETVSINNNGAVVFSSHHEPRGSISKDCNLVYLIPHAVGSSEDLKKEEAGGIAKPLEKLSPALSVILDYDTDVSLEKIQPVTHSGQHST
Sequence of 5-hydroxytryptamine receptor 2A (P14842 whole entry): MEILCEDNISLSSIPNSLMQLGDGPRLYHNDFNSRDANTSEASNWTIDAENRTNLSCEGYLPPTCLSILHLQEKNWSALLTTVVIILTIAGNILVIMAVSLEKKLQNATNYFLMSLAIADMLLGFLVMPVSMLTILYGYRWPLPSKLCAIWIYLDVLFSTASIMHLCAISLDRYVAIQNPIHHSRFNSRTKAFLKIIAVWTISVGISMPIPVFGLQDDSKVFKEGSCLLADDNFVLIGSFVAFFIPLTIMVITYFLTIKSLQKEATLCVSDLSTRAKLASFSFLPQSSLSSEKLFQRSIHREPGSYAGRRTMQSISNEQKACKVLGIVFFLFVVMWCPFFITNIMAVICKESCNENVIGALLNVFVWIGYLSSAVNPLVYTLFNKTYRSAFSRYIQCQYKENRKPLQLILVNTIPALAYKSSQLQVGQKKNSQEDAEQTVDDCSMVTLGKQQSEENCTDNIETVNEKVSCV

Compound	IC50 (D(2) dopamine receptor)	IC50 (D(1A) dopamine receptor)	ED50 (Mus musculus; Mus musculus, read-out: ED50)	ED50 (Rattus norvegicus [1]; [6])	also measured
OCCN1CCN(C2CC(c3ccc(F)cc3)c3ccc(C(F)(F)F)cc32)CC1 (stereo not given)	10 nM	23 nM			
CC(C)c1ccc2c(c1)C(N1CCN(CCO)CC1)CC2c1ccc(F)cc1 (stereo not given)	14 nM	66 nM			
OCCN1CCN(C2CC(c3ccccc3)c3ccccc32)CC1 (stereo not given)	2800 nM	730 nM			
CN1CCN(C2CC(c3ccc(F)cc3)c3cccc(Cl)c32)CC1(C)C (stereo not given)			> 41 µmol/kg	> 41 µmol/kg	
CC1(C)CN(C2CC(c3ccc(F)cc3)c3ccc(Cl)cc32)CCN1CCO (stereo not given)			0.34 µmol/kg	3.7 µmol/kg	
CN1CCN(C2CC(c3ccccc3F)c3ccc(Cl)cc32)CC1(C)C (stereo not given)			34 µmol/kg	> 33 µmol/kg	
Cc1ccc2c(c1)C(N1CCN(C)CC1)CC2c1ccc(F)cc1 (stereo not given)	13 nM	38 nM			
CN1CCN(C2CC(c3ccccc3)c3ccc(Cl)cc32)CC1 (stereo not given)	61 nM	16 nM			
OCCN1CCN(C2CC(c3ccc(F)cc3)c3ccc(F)cc32)CC1 (stereo not given)	82 nM	16 nM			
CC1(C)CN(C2CC(c3ccc(F)cc3)c3ccc(C(F)(F)F)cc32)CCN1 (stereo not given)			2.7 µmol/kg	> 51 µmol/kg	IC50 [2]: 7.5 nM
CN1CCN(C2CC(c3ccc(F)cc3)c3ccc(Br)cc32)CC1(C)C (stereo not given)			1.5 µmol/kg	9.4 µmol/kg	
COc1ccc2c(c1)C(N1CCN(CCO)CC1)CC2c1ccc(F)cc1 (stereo not given)	86 nM	210 nM			
CN1CCN(C2CC(c3cccc(F)c3)c3ccc(Cl)cc32)CC1(C)C (stereo not given)			> 33 µmol/kg	> 33 µmol/kg	
CC1(C)CN(C2CC(c3ccc(F)cc3)c3ccc(Cl)cc32)CCN1CCCO (stereo not given)	21 nM	1.1 nM		< 17 µmol/kg	
CN1CCN(C2CC(c3ccc(F)cc3)c3ccc(C(F)(F)F)cc32)CC1 (stereo not given)	8.1 nM	17 nM			
CCC1(CC)CN(C2CC(c3ccc(F)cc3)c3ccc(Cl)cc32)CCN1C (stereo not given)			> 81 µmol/kg	> 20 µmol/kg	
Cc1ccc2c(c1)C(N1CCN(CCO)CC1)CC2c1ccc(F)cc1 (stereo not given)	23 nM	51 nM			
CC1CN(C2CC(c3ccc(F)cc3)c3ccc(Cl)cc32)CC(C)N1C (stereo not given)	120 nM	13 nM	53 µmol/kg	> 36 µmol/kg	
CN1CCN(C2CC(c3ccc(F)cc3)c3c(Cl)cccc32)CC1(C)C (stereo not given)			> 36 µmol/kg		
CN1CCN(C2CC(c3ccc(Cl)cc3)c3ccc(Cl)cc32)CC1(C)C (stereo not given)	63 nM	34 nM	> 69 µmol/kg		IC50 [2]: 32 nM
CS(=O)(=O)c1ccc2c(c1)C(N1CCN(CCO)CC1)CC2c1ccc(F)cc1 (stereo not given)	42 nM	690 nM			
Cc1ccc2c(c1)C(N1CCNC(C)(C)C1)CC2c1ccc(F)cc1 (stereo not given)			33 µmol/kg	> 29 µmol/kg	
Cc1ccc2c(c1)C(N1CCN(C)C(C)(C)C1)CC2c1ccc(F)cc1 (stereo not given)			1.4 µmol/kg	33 µmol/kg	
CN1CCN(C2CC(c3ccc(F)cc3)c3ccc(F)cc32)CC1 (stereo not given)					IC50 (Rattus norvegicus [3]): 610 nM and 3900 nM
Fc1ccc(C2CC(N3CCN4CCCCC4C3)c3cc(Cl)ccc32)cc1 (stereo not given)			14 µmol/kg	4.1 µmol/kg	

Compound	IC50 (D(2) dopamine receptor)	IC50 (D(1A) dopamine receptor)	ED50 (Mus musculus; Mus musculus, read-out: ED50)	ED50 (Rattus norvegicus [1]; [6])	also measured
CSc1ccc2c(c1)C(N1CCN(CCO)CC1)CC2c1ccc(F)cc1 (stereo not given)	13 nM	39 nM			
CC1CN(C2CC(c3ccc(F)cc3)c3ccc(Cl)cc32)C(C)CN1C (stereo not given)	41 nM	19 nM	> 66 µmol/kg	> 33 µmol/kg	
CN1CCN(C2CC(c3ccc(F)cc3)c3ccc(C(F)(F)F)cc32)CC1(C)C (stereo not given)			0.99 µmol/kg	5.2 µmol/kg	
CN1CCN(C2CC(c3ccc(F)cc3)c3ccc(Cl)cc32)CC12CCC2 (stereo not given)			1 µmol/kg	69 µmol/kg	
CC1CN(C2CC(c3ccc(F)cc3)c3ccc(Cl)cc32)CCN1C (stereo not given)			0.27 µmol/kg	9.3 µmol/kg	
CN1CCN(C2CC(c3ccc(F)cc3)c3ccc(Cl)cc32)CC12CCCCC2 (stereo not given)			> 80 µmol/kg		
CN1CCN(C2CC(c3ccccc3)c3ccccc32)CC1(C)C (stereo not given)			> 36 µmol/kg	> 36 µmol/kg	
OCCN1CCN(C2CC(c3ccc(F)cc3)c3cccc(Cl)c32)CC1 (stereo not given)		130 nM			
CC(C)N1CCN(C2CC(c3ccc(F)cc3)c3ccc(Cl)cc32)CC1(C)C (single isomer, unassigned; (+))		52 nM			IC50 (Rattus norvegicus [3]): 2600 nM; IC50 (Rattus norvegicus [4]): 100 nM; IC50 (Rattus norvegicus [5]): 20 nM
CC1(C)CN(C2CC(c3ccc(F)cc3)c3ccc(Cl)cc32)CCN1 (single isomer, unassigned; (+))	12000 nM	1100 nM			IC50 [2]: 3600 nM; IC50 (Rattus norvegicus [3]): > 100 nM; IC50 (Rattus norvegicus [4]): 290 nM; IC50 (Rattus norvegicus [5]): 29 nM
OCCN1CCN(C2CC(c3ccc(F)cc3)c3ccc(Cl)cc32)CC12CCCC2 (single isomer, unassigned; (+))		51 nM			IC50 (Rattus norvegicus [3]; Rattus norvegicus): 2400 nM; IC50 (Rattus norvegicus [4]; Rattus norvegicus): 440 nM; IC50 (Rattus norvegicus [5]; [7]): 120 nM
CN1CCN(C2CC(c3ccc(F)cc3)c3ccc(Cl)cc32)CC12CCCC2 (single isomer, unassigned; (+))		6.6 nM			IC50 (Rattus norvegicus [3]; Rattus norvegicus): 1800 nM; IC50 (Rattus norvegicus [4]; Rattus norvegicus): 690 nM; IC50 (Rattus norvegicus [5]; [7]): 150 nM
CC(C)N1CCN(C2CC(c3ccc(F)cc3)c3ccc(Cl)cc32)CC1(C)C (single isomer, unassigned; (-))		0.66 nM			ED50 (Mus musculus): 0.76 µM/kg; ED50 (Rattus norvegicus [1]): 7.1 µM/kg; IC50 (Rattus norvegicus [3]; Rattus norvegicus): 3500 nM; IC50 (Rattus norvegicus [4]): 5600 nM; IC50 (Rattus norvegicus [5]): 1300 nM
CN1CCN(C2CC(c3ccc(F)cc3)c3ccc(Cl)cc32)CC1(C)C (stereo in doubt; 28)		1.3 nM			IC50 [2]: 2.1 nM; ED50 (Mus musculus): 0.65 µM/kg; ED50 (Rattus norvegicus [1]): 25 µM/kg
CC(C)N1CCN(C2CC(c3ccc(F)cc3)c3ccc(Cl)cc32)CC1(C)C (stereo in doubt; 29)		0.82 nM		6.9 µmol/kg	ED50 (Mus musculus): 1.6 µM/kg
CN1CCN(C2CC(c3ccc(F)cc3)c3ccc(Cl)cc32)CC12CCCC2 (stereo in doubt; 34)		0.85 nM	1.7 µmol/kg	42 µmol/kg	
OCCN1CCN(C2CC(c3ccc(F)cc3)c3ccc(Cl)cc32)CC12CCCC2 (stereo in doubt; 35)	13 nM	1.9 nM			ED50 (Mus musculus): 1.6 µM/kg; ED50 (Rattus norvegicus [1]): 14 µM/kg
CN1CCN(C2CC(c3ccc(F)cc3)c3ccccc32)CC1(C)C (stereo in doubt; 39)	29 nM	3 nM	12 µmol/kg	> 70 µmol/kg	IC50 [2]: 5.1 nM
CC1(C)CN(C2CC(c3ccsc3)c3ccc(Cl)cc32)CCN1 (stereo in doubt; 54)					ED50 (Mus musculus): 6.5 µM/kg; ED50 (Rattus norvegicus [1]): >35 µM/kg
CN1CCN(C2CC(c3ccc(F)cc3)c3ccc(Cl)cc32)CC1(C)C (stereo in doubt; (+)-28)		620 nM			IC50 (Rattus norvegicus [3]): > 1000 nM; IC50 (Rattus norvegicus [4]): 68 nM; IC50 (Rattus norvegicus [5]): 16 nM
CN1CCN(C2CC(c3ccc(F)cc3)c3ccc(Cl)cc32)CC1(C)C (stereo in doubt; (-)-28)		0.68 nM	0.48 µmol/kg		IC50 [2]: 1.1 nM; ED50 (Rattus norvegicus [1]): 9.8 µM/kg; IC50 (Rattus norvegicus [3]): 7200 nM; IC50 (Rattus norvegicus [4]): 6500 nM; IC50 (Rattus norvegicus [5]): 3200 nM
CN1CCN(C2CC(c3ccc(F)cc3)c3ccc(Cl)cc32)CC12CCCC2 (stereo in doubt; (-)-34)		0.96 nM			ED50 (Mus musculus): 1.2 µM/kg; ED50 (Rattus norvegicus [1]): 31 µM/kg
OCCN1CCN(C2CC(c3ccc(F)cc3)c3ccc(Cl)cc32)CC12CCCC2 (stereo in doubt; (-)-35)	5 nM	1 nM			ED50 (Mus musculus): 0.49 µM/kg; ED50 (Rattus norvegicus [1]): 2.7 µM/kg
CN1CCN(C2=Nc3cc(Cl)ccc3Nc3ccccc32)CC1 [CLOZAPINE]			98 µmol/kg	> 120 µmol/kg	
